Laboratory results published in paper PMC4607565 (Bioorganic & medicinal chemistry letters, 2015).
Positions count from the first letter of the chain named. Entries after “also recorded” stand apart in the source; their conditions may differ. Read-outs that look alike come from different tables or passages of the source.

Experiments:
human TG2 (V224 variant) = target: T1, human TG2 (V224 variant) (Homo sapiens, UniProt P21980); assay: coupled GDH assay of TG2 deamidation of Cbz-Gln-Gly; format: biochemical; conditions: for mode of inhibition / activation: V224 TG2
T1 sequence (P21980 1-687): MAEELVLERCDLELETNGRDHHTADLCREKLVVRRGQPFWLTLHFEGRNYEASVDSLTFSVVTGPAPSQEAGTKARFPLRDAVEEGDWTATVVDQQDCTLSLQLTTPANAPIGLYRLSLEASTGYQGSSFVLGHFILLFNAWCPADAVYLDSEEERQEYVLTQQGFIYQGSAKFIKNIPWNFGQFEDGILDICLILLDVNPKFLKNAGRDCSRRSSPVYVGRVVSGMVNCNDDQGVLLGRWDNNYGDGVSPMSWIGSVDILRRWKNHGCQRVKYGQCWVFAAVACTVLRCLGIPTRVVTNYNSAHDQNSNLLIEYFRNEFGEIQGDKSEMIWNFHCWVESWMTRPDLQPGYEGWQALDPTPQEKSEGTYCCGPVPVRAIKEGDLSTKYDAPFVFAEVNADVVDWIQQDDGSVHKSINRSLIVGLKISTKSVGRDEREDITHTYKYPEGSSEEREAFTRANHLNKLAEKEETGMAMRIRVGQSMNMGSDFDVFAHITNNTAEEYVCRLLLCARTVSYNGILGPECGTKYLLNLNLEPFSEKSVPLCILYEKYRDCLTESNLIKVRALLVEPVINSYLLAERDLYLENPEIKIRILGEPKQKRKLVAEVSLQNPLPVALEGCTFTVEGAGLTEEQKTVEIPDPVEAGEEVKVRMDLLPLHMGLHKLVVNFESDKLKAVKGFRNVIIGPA

[1] = target: T2, R580A mutant of human TG2 (Homo sapiens, UniProt P21980, R580A); conditions: cited from earlier work
T2 sequence (P21980 1-687 R580A): T1 sequence (P21980 1-687) with R580A

[2] = test system: extracellular TG2 in WI-38 fibroblasts; assay: 5-BP incorporation into extracellular matrix proteins of WI-38 fibroblasts; format: cell-based
Method in brief: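 WI-38 fibroblasts were grown to confluence, then pre-incubated with vehicle (1% DMSO) or test compound for 30 min. Cells were then given 200 μM 5-(biotinamido)pentylamine for 3 h, fixed and stained. Transamidation was scored as 5-BP incorporated into extracellular matrix proteins, imaged at 5 fields sampled across each well.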

TG2 [3] = target: T3, TG2 (Homo sapiens, UniProt P21980); assay: microtiter plate transamidation assay; format: biochemical
T3 sequence (P21980 1-687): T1 sequence (P21980 1-687)
Method in brief: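 In a microtiter plate format, TG2 incorporated 5-BP into immobilized N,N-dimethylcasein. The incorporated biotin was quantified with streptavidin. Ca2+ was held at the sub-saturating level of 0.6 mM, and the test compound was assayed with or without the stable GTP analog GMP-PNP.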

TG2 [4] = target: T3, TG2; assay: native PAGE analysis of open versus closed states
[5] = target: T2, R580A mutant of human TG2; assay: deamidation activity of R580A mutant; format: biochemical; conditions: [TG2] = 0.5 μM, [Ca2+] = 3 mM
Method in brief: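 Deamidation by wild-type and R580A TG2 was measured side by side with test compound and the GTP analog GMP-PNP, at 0.5 μM enzyme and 3 mM Ca2+.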

[6] = target: T4, truncated form of human TG2 (1-466) (Homo sapiens, UniProt P21980); assay: deamidation activity of truncated TG2; format: biochemical; conditions: [TG2] = 0.5 μM; [Ca2+] = 5 mM
T4 sequence (P21980 1-466): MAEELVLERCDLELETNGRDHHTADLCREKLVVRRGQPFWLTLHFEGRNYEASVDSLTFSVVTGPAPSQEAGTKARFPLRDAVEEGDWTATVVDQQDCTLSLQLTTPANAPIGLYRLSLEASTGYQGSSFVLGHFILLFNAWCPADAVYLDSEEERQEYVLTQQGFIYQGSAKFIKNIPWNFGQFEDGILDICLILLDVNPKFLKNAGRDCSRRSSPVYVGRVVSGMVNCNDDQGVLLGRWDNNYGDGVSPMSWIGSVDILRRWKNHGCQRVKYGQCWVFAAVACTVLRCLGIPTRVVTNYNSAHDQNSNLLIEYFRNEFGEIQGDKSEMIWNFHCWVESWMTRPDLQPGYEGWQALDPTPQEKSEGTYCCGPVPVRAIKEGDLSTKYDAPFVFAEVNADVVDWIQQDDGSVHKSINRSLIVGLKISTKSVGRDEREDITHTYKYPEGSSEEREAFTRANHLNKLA
Method in brief: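 The truncated TG2 (residues 1-466) lacks both C-terminal beta-barrel domains and was expressed and purified. It was tested against wild-type TG2 in the deamidation assay at 0.5 μM enzyme and 5 mM Ca2+. Activity was normalized to each protein's own maximum, since kcat and KM differ between the two proteins.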

[7] = target: T5, TG2 S2A mutant (E396Q/N398S/D400N) (Homo sapiens, UniProt P21980, D400N/E396Q/N398S); assay: deamidation activity of S2A mutant; format: biochemical; conditions: [TG2] = 2.5 μM; [Ca2+] = 5 mM
T5 sequence (P21980 1-687 E396Q/N398S/D400N): T1 sequence (P21980 1-687) with E396Q, N398S, D400N

[8] = target: T6, TG2 S2B mutant (E447Q/E451Q/E452Q/E454Q) (Homo sapiens, UniProt P21980, E447Q/E451Q/E452Q/E454Q); assay: deamidation activity of S2B mutant; format: biochemical; conditions: [TG2] = 2.5 μM; [Ca2+] = 5 mM
T6 sequence (P21980 1-687 E447Q/E451Q/E452Q/E454Q): T1 sequence (P21980 1-687) with E447Q, E451Q, E452Q, E454Q

TG2 [9] = conditions: cited from earlier work
TG2 [10] = target: T3, TG2; conditions: active site-directed irreversible inhibitor; cited from earlier work

Compound: Nc1nc2c(ncn2[C@@H]2O[C@H](COP(=O)(O)OP(=O)(O)NP(=O)(O)O)[C@@H](O)[C@H]2O)c(=O)[nH]1 [GMP-PNP, reference compound]
- mode of inhibition / activation (human TG2 (V224 variant); Lineweaver-Burk analysis): competitive inhibitor
- inhibition of R580A mutant [1]: attenuated

Compound: COc1ccccc1C(=O)/C=C1/C(=O)Nc2cccc(Cl)c21 [CK-IV-55]
- mode of inhibition / activation (human TG2 (V224 variant); Lineweaver-Burk analysis): non-competitive inhibitor
- extent of inhibition of wild-type TG2 (human TG2 (V224 variant); [TG2] = 0.5 μM, [Ca2+] = 5 mM): partial inhibitory character
- effect on TG2 catalytic activity at sub-saturating Ca2+ (human TG2 (V224 variant); sub-saturating Ca2+, 0.5-0.7 mM (legend of Figure 4A: 0.5-0.8 mM)): weak but reproducible agonism; also recorded: activated TG2
- extracellular TG2 activity (5-BP incorporation) ([2]; 1 μM compound, 200 μM 5-BP, 3 h): activation of extracellular TG2
- extracellular TG2 activity (5-BP incorporation) ([2]; 10 μM compound, 3 h): TG2 activity was suppressed compared to the 1 μM case
- effect on transamidating activity of TG2 (TG2 [3]; 0.6 mM Ca2+ alone): agonism was not observed
- effect on transamidation activity of TG2 (TG2 [3]; 0.6 mM Ca2+ and 100 μM GMP-PNP): markedly enhanced
- influence on relative distribution of open versus closed states of TG2 (TG2 [4]): did not have a measurable influence
- agonistic effect in the presence of GMP-PNP ([5]; R580A mutant): evident
- inhibitory potency in R580A mutant versus wild-type [5]: unaltered
- extent of inhibition of TG2 (1-466) [6]: total antagonist
- inhibitory effect on S2A mutant compared with wild-type [7]: comparable inhibitory effect
- effect on activity of S2B mutant [8]: no effect

Compound: [Ca+2] [Ca^2+, reference compound]
- mode of inhibition / activation (human TG2 (V224 variant); Lineweaver-Burk analysis): competitive activator
- Ka, activation of V224 TG2 (human TG2 (V224 variant); Lineweaver-Burk analysis, [TG2] = 0.5 μM): 0.6 ± 0.3 mM
- Kd (TG2 [9]; read-out: Kd, high-affinity Ca2+ binding site, one site (S1)): ~1 µM
- Kd (TG2 [9]; read-out: Kd, lower-affinity Ca2+ binding sites, five sites): ~1000 µM

Compound: Ac-P(DON)LPF-NH2
- effect on TG2 conformation (TG2 [10]): locks TG2 in the open state

Compound: O=C1Nc2cccc(Cl)c2/C1=C\C(=O)c1ccc(Cl)cc1 [CK-IV-67]
- extracellular TG2 activity (5-BP incorporation) ([2]; concentrations not given (data not shown)): higher absolute concentrations of the latter inhibitor were required to see elevated 5-BP incorporation
